≈ marks a conversion by molar mass, not a printed value.
Key:
Type in all cases: functional
[1] = test system: Haemophilus influenzae; assay: Antimicrobial activity against Haemophilus influenzae isolate by broth microdilution method
Outline: (§1)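 Broth microdilution MIC in freshly prepared Haemophilus test medium per 2008 CLSI guidelines; H. influenzae ATCC 49247 and ATCC 49766 as control strains. Isolates from outpatient nasal aspirates (no prior antibiotics), cultured on blood agar with S. aureus streak and chocolate agar. PBP3 substitutions deduced from ftsI sequencing against the Rd strain; β-lactamase genes (TEM-1, ROB-1) detected by PCR.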

[2] = test system: Haemophilus influenzae; assay: Antimicrobial activity against Beta-lactamase-positive, ampicillin-cluvulanate-resistant Haemophilus influenzae by broth microdilution method; outline: as §1
[3] = test system: Haemophilus influenzae; assay: Antimicrobial activity against Beta-lactamase-negative, ampicillin-resistant Haemophilus influenzae by broth microdilution method; outline: as §1
[4] = test system: Haemophilus influenzae; assay: Antimicrobial activity against beta-lactamase-negative, ampicillin-sensitive Haemophilus influenzae by broth microdilution method; outline: as §1
[5] = test system: Haemophilus influenzae; assay: Antimicrobial activity against Beta-lactamase-positive, ampicillin-resistant Haemophilus influenzae by broth microdilution method; outline: as §1

Row | Compound | MIC50 [1] | MIC90 [1] | MIC50 [2] | MIC90 [2] | MIC50 [3] | MIC90 [3] | MIC50 [4] | MIC90 [4] | MIC50 [5] | MIC90 [5]
1 | C[C@H]1COc2c(N3CCN(C)CC3)c(F)cc3c(=O)c(C(=O)O)cn1c23.C[C@H]1COc2c(N3CCN(C)CC3)c(F)cc3c(=O)c(C(=O)O)cn1c23.O [LEVOFLOXACIN] | 0.016 µg/mL | 0.031 µg/mL | 0.016 µg/mL | 0.031 µg/mL | 0.016 µg/mL | 0.016 µg/mL | 0.016 µg/mL | 0.031 µg/mL | 0.016 µg/mL | 0.031 µg/mL
2 | O=C(N[C@H](CO)[C@H](O)c1ccc([N+](=O)[O-])cc1)C(Cl)Cl [CHLORAMPHENICOL] | 0.5 µg/mL (≈ 1.55 µM) | 1 µg/mL (≈ 3.09 µM) | 0.5 µg/mL (≈ 1.55 µM) | 8 µg/mL (≈ 24.8 µM) | 0.5 µg/mL (≈ 1.55 µM) | 1 µg/mL (≈ 3.09 µM) | 0.5 µg/mL (≈ 1.55 µM) | 0.5 µg/mL (≈ 1.55 µM) | 0.5 µg/mL (≈ 1.55 µM) | 8 µg/mL (≈ 24.8 µM)
